Data reported in article PMC4201344 (ACS Chemical Biology, 2014).
Substitutions are numbered along the chain they refer to. “Also recorded” adds a separate entry of the source.

Legend:
Format in all cases: cell-based, C. elegans
Details in all cases: glutamate
GluClβ AG-2′,-1′PA = GluClβ AG-2′,-1′PA (Caenorhabditis elegans, UniProt Q17328, A275P/G276A); experiment: two-electrode voltage clamp, Xenopus laevis oocytes
[1] = tested on: GluClβ with α signal peptide, T6′S, F96TAG F3–Phe; experiment: two-electrode voltage clamp, Xenopus laevis oocytes, nonsense suppression
[2] = tested on: GluClβ T6′S, Y206TAG F2–Phe (3,5-F2–Phe); experiment: as above
GluClβ T6′S, Y206TAG Phe = molecular target: T1, GluClβ T6′S, Y206TAG Phe (Caenorhabditis elegans, UniProt Q17328, T283S/Y232F); experiment: two-electrode voltage clamp, Xenopus laevis oocytes, nonsense suppression
T1 sequence (Q17328 23-434 Y232F/T283S): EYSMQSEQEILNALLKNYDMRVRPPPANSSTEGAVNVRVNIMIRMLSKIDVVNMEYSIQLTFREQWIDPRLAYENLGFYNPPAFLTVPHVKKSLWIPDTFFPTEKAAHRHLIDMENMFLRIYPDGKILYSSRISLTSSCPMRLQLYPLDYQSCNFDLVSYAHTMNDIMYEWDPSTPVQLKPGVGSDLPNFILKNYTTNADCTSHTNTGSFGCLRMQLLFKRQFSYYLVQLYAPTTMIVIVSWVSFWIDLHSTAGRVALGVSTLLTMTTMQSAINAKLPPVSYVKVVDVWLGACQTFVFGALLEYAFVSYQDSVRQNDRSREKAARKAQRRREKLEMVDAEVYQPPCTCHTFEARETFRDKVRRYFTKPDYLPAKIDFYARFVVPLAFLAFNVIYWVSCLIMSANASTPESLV
Method in brief: (§1)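 Site-specific TAG codon, read by 74mer THG73 tRNA ligated to dCA-acylated amino acid; NVOC removed by 5 min xenon-lamp irradiation just before injection. Oocytes coinjected with 37.5 ng mRNA plus ~1 μg/μL tRNA at 48 and 24 h pre-recording; unacylated 76mer tRNA served as read-through control.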

[3] = molecular target: T2, GluClβ with α signal peptide, T6′S, Y156F (Caenorhabditis elegans, UniProt Q17328, T283S/Y182F); experiment: two-electrode voltage clamp, Xenopus laevis oocytes
T2 sequence (Q17328 23-434 Y182F/T283S): T1 sequence (Q17328 23-434 Y232F/T283S) with Y160F, F210Y
Method in brief: (§2)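 C. elegans GluClβ (mammalian codon-optimised) in pGEMhe, mutated by QuikChange; T7 mRNA. […] Voltage clamp at −60 mV in Ca-free ND96, pH 7.5. […] Peak currents taken from baseline, normalised, averaged per concentration, and fit to Hill equation (EC50, nH).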

GluClβ T6′A = GluClβ T6′A (Caenorhabditis elegans, UniProt Q17328, T283A); experiment: as above
GluClβ T6′A, sequence (Q17328 23-434 T283A): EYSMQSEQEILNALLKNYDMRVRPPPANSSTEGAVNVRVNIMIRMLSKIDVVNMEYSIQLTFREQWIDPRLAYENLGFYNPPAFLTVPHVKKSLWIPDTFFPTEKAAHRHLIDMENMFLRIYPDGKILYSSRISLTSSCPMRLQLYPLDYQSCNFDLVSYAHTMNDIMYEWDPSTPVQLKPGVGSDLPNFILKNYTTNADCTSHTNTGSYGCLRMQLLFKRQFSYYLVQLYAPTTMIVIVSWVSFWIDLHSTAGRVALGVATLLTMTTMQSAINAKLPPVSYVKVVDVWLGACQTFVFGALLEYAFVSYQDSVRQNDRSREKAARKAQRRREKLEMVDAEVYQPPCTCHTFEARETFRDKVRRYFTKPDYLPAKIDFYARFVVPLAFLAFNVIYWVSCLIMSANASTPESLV
Method in brief: as §2

[4] = molecular target: T3, GluClβ with α signal peptide, T6′S, F96TAG Phe (Caenorhabditis elegans, UniProt Q17328, T283S); experiment: two-electrode voltage clamp, Xenopus laevis oocytes, nonsense suppression
T3 sequence (Q17328 23-434 T283S): T1 sequence (Q17328 23-434 Y232F/T283S) with F210Y
Method in brief: as §1

GluClβ L9′A = GluClβ L9′A (Caenorhabditis elegans, UniProt Q17328, L286A); experiment: two-electrode voltage clamp, Xenopus laevis oocytes
GluClβ L9′A, sequence (Q17328 23-434 L286A): as the sequence (Q17328 23-434 T283A) above, with A261T, L264A counted along it
Method in brief: as §2

GluClβ A2′S = molecular target: T4, GluClβ A2′S (Caenorhabditis elegans, UniProt Q17328, A279S); experiment: two-electrode voltage clamp, Xenopus laevis oocytes
T4 sequence (Q17328 23-434 A279S): T1 sequence (Q17328 23-434 Y232F/T283S) with F210Y, A257S, S261T

GluClβ AG-2′,-1′PA, sequence (Q17328 23-434 A275P/G276A): as the sequence (Q17328 23-434 T283A) above, with A253P, G254A, A261T counted along it

Imax (GluClβ AG-2′,-1′PA): 12–66 μA | EC50 [1]: 39 ± 1 µM | EC50 ([2]; no plateau at highest concentration 100 mM): > 100000 µM | EC50 (GluClβ T6′S, Y206TAG Phe): 160 ± 10 µM | Hill (GluClβ T6′S, Y206TAG Phe): 3.0 ± 0.2 | Imax (GluClβ T6′S, Y206TAG Phe): 0.07–0.30 μA | EC50 [3]: 15000 ± 1000 µM | Hill [3]: 2.3 ± 0.2 | Imax [3]: 1–5 μA | EC50 [4]: 12 ± 1 µM | Hill [4]: 2.8 ± 0.3 | Imax [4]: 0.1–4 μA | EC50 (GluClβ L9′A): constitutively active | EC50 (GluClβ A2′S): 630 ± 10 µM | Hill (GluClβ A2′S): 2.0 ± 0.1 | Imax (GluClβ A2′S): 0.6–6 μA
SMILES: N[C@@H](CCC(=O)O)C(=O)O [glutamate]
Hill [1]: 2.4 ± 0.2 | Imax [1]: 0.06–0.6 μA | Imax [2]: 0.1–0.6 μA | EC50 (GluClβ T6′A): not functional; also recorded: very low response
